Experimental data reported in ChEMBL document CHEMBL3808334, “Synthesis and in vitro evaluation of novel triazine analogues as anticancer agents and their interaction studies with bovine serum albumin” (Eur J Med Chem, 2016).

Assays:
[1] = Growth inhibition of human UO31 cells assessed as cell growth at 10^-7 M incubated for 48 hrs by sulforhodamine B assay; assay type: functional; settings: UO-31, 48 h, read-out: Activity
NCI-H226 [2] = assay: Growth inhibition of human NCI-H226 cells assessed as cell growth at 10^-6 M incubated for 48 hrs by sulforhodamine B assay; assay type: functional; settings: NCI-H226, 48 h, read-out: Activity
NCI-H23 = assay: Growth inhibition of human NCI-H23 cells assessed as cell growth at 10^-6 M incubated for 48 hrs by sulforhodamine B assay; assay type: functional; settings: NCI-H23, 48 h, read-out: Activity
NCI-H226 [3] = assay: Growth inhibition of human NCI-H226 cells assessed as cell growth at 10^-4 M incubated for 48 hrs by sulforhodamine B assay; assay type: functional; settings: NCI-H226, 48 h, read-out: Activity
[4] = Growth inhibition of human PC3 cells assessed as cell growth at 10^-4 M incubated for 48 hrs by sulforhodamine B assay; assay type: functional; settings: PC-3, 48 h, read-out: Activity
SN12C = assay: Growth inhibition of human SN12C cells assessed as cell growth at 10 uM incubated for 48 hrs by sulforhodamine B assay; assay type: functional; settings: read-out: Activity
[5] = Growth inhibition of human SNB19 cells assessed as cell growth at 10^-6 M incubated for 48 hrs by sulforhodamine B assay; assay type: functional; settings: SNB-19, 48 h, read-out: Activity
A498 = assay: Growth inhibition of human A498 cells assessed as cell growth at 10^-6 M incubated for 48 hrs by sulforhodamine B assay; assay type: functional; settings: A498, 48 h, read-out: Activity
Outline: (§1)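 Five-dose assay: five concentrations from 10-fold or ½-log serial dilutions. Cells are plated at 5,000–40,000 per well according to doubling time, grown 24 h, then exposed 48 h at 37 °C, 5% CO₂. Fixed with cold 50% TCA (final addition) for 60 min at 4 °C and stained with 0.4% SRB in 1% acetic acid. Bound dye is solubilized in 10 mM Tris base and read at 515 nm. GI₅₀ is where [(Ti−Tz)/(C−Tz)]×100 = 50, with a time-zero plate as Tz.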

MCF7 [6] = assay: Growth inhibition of human MCF7 cells assessed as cell growth at 10^-5 M incubated for 48 hrs by sulforhodamine B assay; assay type: functional; settings: MCF7, 48 h, read-out: Activity
[7] = Growth inhibition of human UO31 cells assessed as cell growth at 10^-6 M incubated for 48 hrs by sulforhodamine B assay; assay type: functional; settings: UO-31, 48 h, read-out: Activity
MCF7 [8] = assay: Growth inhibition of human MCF7 cells incubated for 48 hrs by sulforhodamine B assay; assay type: functional; settings: MCF7, 48 h
Outline: (§2)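 Cells were plated at 5,000–40,000 per well according to doubling time and preincubated 24 h at 37 °C in 5% CO2; time-zero plates were then TCA-fixed. Five concentrations (10-fold or ½-log dilutions, DMSO stock) were incubated 48 h. Cells were TCA-fixed, stained with 0.4% SRB and read at 515 nm. GI50 was taken where [(Ti−Tz)/(C−Tz)]×100 = 50.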

T47D = assay: Growth inhibition of human T47D cells assessed as cell growth at 10^-8 M incubated for 48 hrs by sulforhodamine B assay; assay type: functional; settings: read-out: Activity
NCI-H460 = assay: Growth inhibition of human NCI-H460 cells assessed as cell growth at 10 uM incubated for 48 hrs by sulforhodamine B assay; assay type: functional; settings: NCI-H460, 48 h, read-out: Activity
[9] = Growth inhibition of human COLO205 cells assessed as cell growth at 10 uM incubated for 48 hrs by sulforhodamine B assay; assay type: functional; settings: COLO 205, 48 h, read-out: Activity
Outline: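 Primary screen at one dose (10 µM) across 60 human cancer cell lines. Readout was growth percent relative to untreated control and time-zero.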

NCI-H226 [10] = assay: Growth inhibition of human NCI-H226 cells assessed as cell growth at 10 uM incubated for 48 hrs by sulforhodamine B assay; assay type: functional; settings: NCI-H226, 48 h, read-out: Activity
[11] = Growth inhibition of human COLO205 cells assessed as cell growth at 10^-7 M incubated for 48 hrs by sulforhodamine B assay; assay type: functional; settings: COLO 205, 48 h, read-out: Activity
Outline: (§3)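 Cells seeded at 5,000–40,000/well according to doubling time and preincubated 24 h at 37 °C, 5% CO2. Time-zero plates were TCA-fixed. DMSO concentrate was diluted in medium with 50 µg/ml gentamicin to give five concentrations (10-fold or ½ log steps), then exposed 48 h. Cells were TCA-fixed, stained with 0.4% SRB and read at 515 nm. Percent growth was taken against time-zero and control; GI50, TGI and LC50 derived.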

[12] = Growth inhibition of human SF295 cells assessed as cell growth at 10^-7 M incubated for 48 hrs by sulforhodamine B assay; assay type: functional; settings: SF-295, 48 h, read-out: Activity
[13] = Growth inhibition of human BT549 cells assessed as cell growth at 10^-6 M incubated for 48 hrs by sulforhodamine B assay; assay type: functional; settings: BT-549, 48 h, read-out: Activity; outline: as §1
[14] = Growth inhibition of human OVCAR4 cells assessed as cell growth at 10^-4 M incubated for 48 hrs by sulforhodamine B assay; assay type: functional; settings: OVCAR-4, 48 h, read-out: Activity
Albumin = Albumin (Bos taurus, UniProt P02769); assay: Binding affinity to bovine serum albumin assessed as isoemissive point up to 20 uM by fluorescence spectroscopic analysis relative to control; assay type: ADME; settings: cattle, isolated protein
Outline: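 Fluorescence titration of 10 µM BSA in 0.1 M phosphate buffer pH 7.4 with compound at 0–20 µM, diluted from DMSO stocks. Excitation 280 nm, slit 10 nm, 1 cm quartz cell, 300 K. Changes in the 350 nm Trp emission, new bands near 370–373 nm and isoemissive points are read against BSA alone.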

[15] = Growth inhibition of human DU145 cells assessed as cell growth at 10^-5 M incubated for 48 hrs by sulforhodamine B assay; assay type: functional; settings: DU-145, 48 h, read-out: Activity; outline: as §3
[16] = Growth inhibition of human HCT116 cells incubated for 48 hrs by sulforhodamine B assay; assay type: functional; settings: HCT-116, 48 h; outline: as §3
[17] = Growth inhibition of human Hs 578T cells incubated for 48 hrs by sulforhodamine B assay; assay type: functional; outline: as §2
MDA-MB-468 = assay: Growth inhibition of human MDA-MB-468 cells assessed as cell growth at 10^-7 M incubated for 48 hrs by sulforhodamine B assay; assay type: functional; settings: MDA-MB-468, 48 h, read-out: Activity
NCI/ADR-RES = assay: Growth inhibition of human NCI/ADR-RES cells assessed as cell growth at 10^-7 M incubated for 48 hrs by sulforhodamine B assay; assay type: functional; settings: read-out: Activity
[18] = Growth inhibition of human OVCAR5 cells assessed as cell growth at 10^-5 M incubated for 48 hrs by sulforhodamine B assay; assay type: functional; settings: OVCAR-5, 48 h, read-out: Activity
[19] = read-out: LC50 (the source's name)
[20] = read-out: pLC50 (the source's name) (converted)

Sequence of Albumin (P02769 whole entry): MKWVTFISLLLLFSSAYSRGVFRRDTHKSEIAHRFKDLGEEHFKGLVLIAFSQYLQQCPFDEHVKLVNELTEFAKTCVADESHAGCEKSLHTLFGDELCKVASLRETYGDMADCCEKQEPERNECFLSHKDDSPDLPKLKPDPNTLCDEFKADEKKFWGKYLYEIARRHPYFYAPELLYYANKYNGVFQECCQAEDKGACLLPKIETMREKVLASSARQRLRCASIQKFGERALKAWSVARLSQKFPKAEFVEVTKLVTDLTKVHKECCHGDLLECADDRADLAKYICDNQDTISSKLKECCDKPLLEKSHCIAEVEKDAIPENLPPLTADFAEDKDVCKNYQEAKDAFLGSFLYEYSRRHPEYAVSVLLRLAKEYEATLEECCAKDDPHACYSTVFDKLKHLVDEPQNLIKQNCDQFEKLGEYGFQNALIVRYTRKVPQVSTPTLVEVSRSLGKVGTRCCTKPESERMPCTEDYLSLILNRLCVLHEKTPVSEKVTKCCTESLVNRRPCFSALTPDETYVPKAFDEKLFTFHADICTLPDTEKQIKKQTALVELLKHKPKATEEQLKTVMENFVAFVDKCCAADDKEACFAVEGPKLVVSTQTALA

c1ccc(-c2nc(Nc3ccc(-c4nc5ccccc5[nH]4)cc3)nc(N3CCOCC3)n2)cc1
growth at 0.1 µM [1]: 82% | growth at 1 µM (NCI-H226 [2]): 117% | growth at 1 µM (NCI-H23): 93% | growth at 100 µM (NCI-H226 [3]): -59% | growth at 100 µM [4]: -82% | growth at 10 µM (SN12C): -62.8% | growth at 1 µM [5]: 92% | growth at 1 µM (A498): 55% | growth at 10 µM (MCF7 [6]): -57% | growth at 1 µM [7]: 68% | GI50 (MCF7 [8]; read-out: GI50): 0.877 µM | CC50 (MCF7 [8]; [19]): 8.56 µM | TGI (MCF7 [8]; read-out: TGI): 2.85 µM | GI50 (MCF7 [8]; read-out: pGI50 (converted)): 0.871 µM | CC50 (MCF7 [8]; [20]): 8.51 µM | TGI (MCF7 [8]; read-out: pTGI (converted)): 2.82 µM | growth at 0.01 µM (T47D): 103% | growth at 10 µM (NCI-H460): -67.2% | growth at 10 µM [9]: -68.8% | growth at 10 µM (NCI-H226 [10]): -19.3% | growth at 0.1 µM [11]: 91% | growth at 0.1 µM [12]: 101% | growth at 1 µM [13]: 100% | growth at 100 µM [14]: -98% | Activity (Albumin): 357 nm | growth at 10 µM [15]: -96% | GI50 ([16]; read-out: GI50): 0.394 µM | CC50 [16, 19]: 7.18 µM | TGI ([16]; read-out: TGI): 1.62 µM | GI50 ([16]; read-out: pGI50 (converted)): 0.398 µM | CC50 [16, 20]: 7.24 µM | TGI ([16]; read-out: pTGI (converted)): 1.62 µM | GI50 ([17]; read-out: GI50): 1.89 µM | CC50 [17, 19]: > 100 µM | TGI ([17]; read-out: TGI): 6.04 µM | GI50 ([17]; read-out: pGI50 (converted)): 1.91 µM | CC50 [17, 20]: > 100 µM | TGI ([17]; read-out: pTGI (converted)): 6.03 µM | growth at 0.1 µM (MDA-MB-468): 112% | growth at 0.1 µM (NCI/ADR-RES): 95% | growth at 10 µM [18]: -73%

Clc1ccc(-c2nc(Nc3ccc(-c4nc5ccccc5[nH]4)cc3)nc(N3CCOCC3)n2)cc1
growth at 0.1 µM [1]: 92% | growth at 1 µM (NCI-H226 [2]): 100% | growth at 1 µM (NCI-H23): 85% | growth at 100 µM (NCI-H226 [3]): -25% | growth at 100 µM [4]: -45% | growth at 10 µM (SN12C): -79.5% | growth at 1 µM [5]: 17% | growth at 1 µM (A498): 89% | growth at 10 µM (MCF7 [6]): -66% | growth at 1 µM [7]: 80% | GI50 (MCF7 [8]; read-out: GI50): 0.194 µM | TGI (MCF7 [8]; read-out: TGI): 0.49 µM | GI50 (MCF7 [8]; read-out: pGI50 (converted)): 0.195 µM | TGI (MCF7 [8]; read-out: pTGI (converted)): 0.49 µM | growth at 0.01 µM (T47D): 99% | growth at 10 µM (NCI-H460): -80.3% | growth at 10 µM [9]: -68.4% | growth at 10 µM (NCI-H226 [10]): -64.5% | growth at 0.1 µM [11]: 95% | growth at 0.1 µM [12]: 91% | growth at 1 µM [13]: 86% | growth at 100 µM [14]: -51% | Activity (Albumin): 349 nm | growth at 10 µM [15]: -93% | GI50 ([16]; read-out: GI50): 0.177 µM | TGI ([16]; read-out: TGI): 0.346 µM | GI50 ([16]; read-out: pGI50 (converted)): 0.178 µM | TGI ([16]; read-out: pTGI (converted)): 0.347 µM | GI50 ([17]; read-out: GI50): 0.7 µM | CC50 [17, 19]: > 100 µM | TGI ([17]; read-out: TGI): 3.02 µM | GI50 ([17]; read-out: pGI50 (converted)): 0.708 µM | CC50 [17, 20]: > 100 µM | TGI ([17]; read-out: pTGI (converted)): 3.02 µM | growth at 0.1 µM (MDA-MB-468): 112% | growth at 0.1 µM (NCI/ADR-RES): 101% | growth at 10 µM [18]: -79%
